High-throughput results deposited in PubChem BioAssay by several laboratories.
A selection: hits, their analogues and other compounds. The true share with any hit is near 3.4%.
PolyA inh = inhibitors of polyadenylation in S. cerevisiae; S. cerevisiae SKY197-pL101 polyadenylation reporter, beta-gal luminescence; efflux-impaired pdr1/pdr3 knockout yeast; score 100 = 6 SD above DMSO; activity score, % at 12 µM; 0.02% of 300,000 active; AID 1875;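 active = lowest replicate activity score at least 50, where 100 means six control SD above control mean; inconclusive = lowest score under 50 but half or more replicates reach 50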;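 note: yeast exposed to compound for 9 h at 30 °C; higher score means more reporter readthrough which indicates perturbed polyadenylation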
Arr AP2 block = human beta-arrestin and AP2 interaction inhibition | FITC-arrestin peptide / GST-AP2 beads, flow cytometry; AP2 beta2 appendage carries R879A mutation | inhibition, % at 10 µM | 0.31% of 340,000 active | AID 504490;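 active = inhibition above a set limit, near 3 SD of compounds lacking own fluorescence, cut at about 54% in these data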;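 note: plate controls were DMSO wells for no effect and 5 µM unlabelled arrestin peptide for full effect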
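System: GST-tagged AP2 beta2-adaptin appendage (R879A) on 4 µm glutathione beads / Reagent: FITC-arrestin peptide, 50 nM / Detection: HyperCyt-sampled flow cytometry, FL1 channel, ex 488/em 535 nm / Timing: 12 min plus 1 h, RT / Buffer or medium: PBS plus Tween 20 (0.05%) and BSA (0.1%)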
A3A deaminase = inhibitors of human APOBEC3A DNA deaminase; 0.41% of 330,000 active; AID 493011; recombinant A3A, FAM/TAMRA ssDNA deamination fluorescence; P31941; inhibition, % at 20 µM;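 active = at least 40% inhibition at 20 µM here, with at most 30% in a related deaminase screen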;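 note: plate controls were A3A with DMSO for no effect and wells lacking A3A enzyme for full effect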
Target sequence (P31941 whole entry, looked up): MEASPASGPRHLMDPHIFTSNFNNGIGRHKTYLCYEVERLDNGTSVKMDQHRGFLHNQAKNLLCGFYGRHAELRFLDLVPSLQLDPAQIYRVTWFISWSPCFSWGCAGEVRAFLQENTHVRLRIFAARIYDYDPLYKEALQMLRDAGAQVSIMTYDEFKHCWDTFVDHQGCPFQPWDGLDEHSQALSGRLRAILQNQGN
AHR act = activates the human aryl hydrocarbon receptor. P35869. AHR-responsive luciferase reporter cells, luminescence. activation, % at 5 µM. 2.5% of 320,000 active. AID 2796; in the data active = activation above about 47%;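 note: 0% = vehicle wells and 100% = reference agonist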
A3G deaminase = blocks human APOBEC3G single-stranded DNA deamination. Q9HC16. inhibition, % at 20 µM. recombinant A3G, ssDNA deamination FAM/TAMRA fluorescence. 0.28% of 330,000 active;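 active = inhibition of at least 40% at 20 µM, with no more than 30% in the related APOBEC3A deaminase screen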;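 note: plate controls were DMSO wells with A3G for no effect and wells lacking A3G enzyme for full effect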
Target sequence (Q9HC16 whole entry, looked up): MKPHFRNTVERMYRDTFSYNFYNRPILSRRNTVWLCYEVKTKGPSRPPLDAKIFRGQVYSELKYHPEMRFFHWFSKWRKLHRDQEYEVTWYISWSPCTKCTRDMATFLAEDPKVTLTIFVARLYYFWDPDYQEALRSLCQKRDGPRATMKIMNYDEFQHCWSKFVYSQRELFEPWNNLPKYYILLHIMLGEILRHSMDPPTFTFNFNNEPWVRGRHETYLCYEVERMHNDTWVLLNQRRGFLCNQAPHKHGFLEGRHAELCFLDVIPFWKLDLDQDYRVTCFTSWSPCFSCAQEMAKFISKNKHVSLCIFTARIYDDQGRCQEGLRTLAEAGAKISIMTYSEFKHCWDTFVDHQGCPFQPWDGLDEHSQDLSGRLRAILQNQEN
UCH37 inh = blocks the human deubiquitinase UCH37; AID 588478; purified proteasome/UCH37, Ub-AMC cleavage fluorescence; 0.33% of 330,000 active; inhibition, % (test concentration not listed);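 active = mean inhibition over replicate wells above about 20%, limit read from the data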;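 note: 0% = compound-free wells with enzyme and 100% = wells lacking proteasome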
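Material: Human UCH37 enzyme supplied as purified proteasome complex | Schedule: 30 min compound-proteasome preincubation then 25 min substrate reaction, room temperature | Detection: AMC fluorescence from Ub-AMC cleavage, excitation 355 nm, emission 460 nm | Benchmarks: Wells without proteasome as full block, compound-free enzyme plus substrate as uninhibited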
A3A conf = confirmation of human APOBEC3A DNA deaminase inhibitors. shares compounds with A3A deaminase. recombinant A3A, ssDNA deaminase UDG fluorescence assay. inhibition, % at 20 µM. 63% of 1,400 active. AID 493151;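 active = inhibition reaching a set limit, 80% of the first screen's cutoff, at 20 µM in any replicate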;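 note: plate controls were DMSO wells with A3A for no effect and wells lacking A3A enzyme for full effect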
UDG ctr A3A = UDG inhibition in APOBEC3A counter-screen; shares compounds with A3A deaminase; UDG counterscreen, FAM/TAMRA uracil oligo fluorescence; inhibition, % at 20 µM; 1,000 tested, under 10 active; AID 504714; call rule not given here
Starred values were filed as active, the others as inactive; ? = inconclusive; . = no result shown.

SMILES	PolyA inh	Arr AP2 block	A3A deaminase	AHR act	A3G deaminase	UCH37 inh	A3A conf	UDG ctr A3A
CCOC(=O)c1c(NC(=O)OC)sc2c1CCC2	-12	-4	54*	4	-6	-2	-6	1
Cc1ccc(S(=O)(=O)NN=Cc2c(F)cccc2Cl)cc1	.	.	.	.	.	2	.	.
Cc1ccc2c(c1)c(C)c(C)n2CC(O)Cn1nnc2ccccc21 (stereo unspecified)	-9	9	-3	38	-4	2	.	.
CCc1ccc(OCC(=O)N/N=C\c2ccco2)c([N+](=O)[O-])c1	30	45	43*	4	14	.	43*	3
O=C(O)Cn1cc(/C=C2\SC(=O)N(c3ccccc3)C2=O)c2ccccc21	7	6	2	32	-5	10	.	.
CCCCOc1ccc(NC(=O)CCSc2nccn2C)cc1	22	-35	42*	-1	16	2	1	.
CN(C)c1ccc(C=NO)cc1	.	.	.	.	.	-1	.	.
Cc1ccc(N)cc1O	.	4	-2	32	-1	-1	.	.
CCOC(=O)c1ccc2c(c1)n(CC)c(C)[n+]2CC	10	-37	73*	2	13	1	69*	-2
O=[N+]([O-])c1ccccc1/C=N/NC1=NCCN1	0	-12	50*	6	19	.	64*	5
Cc1ccc(NC(=O)c2cc([N+](=O)[O-])ccc2N2CCOCC2)cc1S(=O)(=O)N1CCOCC1	5	-11	42*	-1	5	10	2	.
Cc1cccc(C(=O)Nc2ccc(S(=O)(=O)N3CCOCC3)cc2C)c1	-11	-11	43*	0	13	0	52*	-1
O=C(COC(=O)/C=C/c1ccco1)Nc1ncc(C(F)(F)F)cc1Cl	1	-3	51*	7	16	1	50*	3
COc1cc(C=Nn2nnnc2N)ccc1OC(C)=O	.	.	.	.	.	4	.	.
CCCc1n(CC(O)COC2CCCCC2)c2ccccc2[n+]1C (stereo unspecified)	1	-32	56*	2	13	-1	76*	1
CN(CC(=O)Nc1ccccc1Br)C(=O)c1cc([N+](=O)[O-])ccc1N1CCOCC1	-1	2	42*	1	7	8	-1	.
CCOc1ccc(S(=O)(=O)NCCC(=O)NCCc2ccc(OCC)c(OCC)c2)cc1	-17	-7	0	7	11	2	.	.
CCCCC1(C)OC(=O)C(=Cc2ccc(-c3ccc(Cl)c(C(=O)O)c3)o2)C(=O)O1 (stereo unspecified)	25	4	55*	5	26	0	30*	1
CCOC(=O)C(C#N)=NNc1cc(Cl)ccc1OC	.	.	.	.	.	-2	.	.
O=C(CN1CCN(C2CCCCC2)CC1)c1c[nH]c2ccccc12	8	-11	51*	14	27	2	20	.
CCOc1ccc(NC(=O)Nc2ccc3nsnc3c2)cc1	-5	19	1	7	-3	-4	.	.
C[n+]1cccc(C(=O)NCC2CCCO2)c1 (stereo unspecified)	-4	-19	79*	3	24	5	75*	1
CCNC(=S)N/N=C/c1ccc(-c2ccccc2)o1	-1	-2	1	24	-2	.	.	.
COCCN(CCOC)Cc1c(O)ccc2c1O/C(=C\c1ccco1)C2=O	-3	34	56*	0	14	.	27*	2
CC(=NNC(=O)c1nnn(-c2nonc2N)c1CN1CCCCC1)c1ccccc1O	.	.	.	.	.	-14	.	.
SMILES	PolyA inh	Arr AP2 block	A3A deaminase	AHR act	A3G deaminase	UCH37 inh	A3A conf	UDG ctr A3A
COc1cc(/C=C/c2nc(-c3ccccc3O)n[nH]2)cc(OC)c1OC	-6	4	-1	9	-6	-2	.	.
CCN1C(=NCCOC)N[C@@H](CCc2ccccc2)[C@H](C(=O)OC)[C@H]1C	13	-5	46*	0	4	1	66*	-3
CC1(C)Oc2ccc3ccc(=O)oc3c2C(C=NO)=C1Cl	.	.	.	.	.	0	.	.
O=C(CNC(=O)c1cccnc1)NN=Cc1ccc(O)cc1O	.	.	.	.	.	0	.	.
CCN1CCN(c2ccc(S(=O)(=O)N3CCOCC3)cc2NC(=O)c2ccccc2OC(F)F)CC1	-12	3	15	5	4	1	.	.
O=C(OCc1nc2ccsc2c(=O)[nH]1)c1ccccc1	10	-3	56*	4	-11	-3	-2	-2
CCOCc1cnc(C)nc1NCC(=O)c1c(C)[nH]c2cc(C)ccc12	2	-1	56*	0	27	7	64*	1
COc1ccc(S(=O)(=O)Nc2ccccc2Cl)cc1NC(C)=O	3	7	9	-1	-2	3	.	.
CC(=NNC(=O)c1ccc2ccccc2c1)c1cccnc1	.	.	.	.	.	1	.	.
N#C/C(=C/c1ccc(OCc2ccc(C(=O)O)cc2)cc1)C(=O)Nc1ccccc1	3	-3	79*	0	16	3	75*	-3
C[n+]1cccc(C(=O)Nc2ccccc2)c1	2	-5	70*	0	18	3	57*	-2
COc1cc(OC)cc(C(=O)/C=C2\Sc3ccccc3N2C)c1	-38	22	0	-3	-3	-25	.	.
O/N=C/c1cccc[n+]1CCCCCC[n+]1ccccc1/C=N/O	-15	-12	1	.	2	.	.	.
CN(C)CCCNC(=O)C(=NO)c1ccccc1	.	.	.	.	.	3	.	.
O=C(O)C(Cc1ccccc1)N1C(=O)/C(=C/c2cccs2)SC1=S (stereo unspecified)	.	3	2	.	-2	6	.	.
Cc1ccc(NC(=O)CCC(=O)NN=C/C=C/c2ccccc2)cc1	.	.	.	.	.	3	.	.
COc1ccc(C=NNC(=S)Nc2cc(C(F)(F)F)ccc2Cl)cc1	.	.	.	.	.	3	.	.
COc1ccc(C(CC(=O)N2CCCC2)c2c(OC)cc(OC)c3c(-c4ccccc4)cc(=O)oc23)cc1 (stereo unspecified)	23	-2	75*	8	28	-3	76*	-3
COC(=O)CCC(=O)OC1(C)C(=O)C2=COC(c3ccc(OC)cc3)=CC2=C(Br)C1=O (stereo unspecified)	-5	.	46*	2	12	3	29	.
